{"source": "PubChem BioAssay AID504490", "about": "(NMMLSC, 2011)", "note": "The campaign covered roughly 340,000 compounds. About 1,100 (0.32%) were called active.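 The calls were made as follows: active = inhibition above a set limit, near 3 SD of compounds lacking own fluorescence (cut at about 54% in these data); inactive = the rest.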 For the sample, actives were picked, then their nearest neighbours and some compounds at random."}
{"test_system": "beta-arrestin 1 C-terminal peptide binding to AP2 beta2-adaptin appendage (human)", "experiment": "blockers of arrestin peptide association with AP2 adaptin – biochemical, GPCR trafficking, flow cytometry, primary screen (AID 504490);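 also: plate controls were DMSO wells for no effect and 5 µM unlabelled arrestin peptide for full effect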", "details": "FITC-arrestin peptide / GST-AP2 beads, at 10 µM, hits give high values, AP2 beta2 appendage carries R879A mutation", "in_short": "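test system = AP2 appendage R879A on GSH beads | buffer or medium = PBS plus Tween 20 (0.05%) and BSA (0.1%) | incubation = 12 min plus 1 h, RT | detection = bead flow cytometry, FITC channel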"}
{"compound": "COc1ccc(-c2[nH]ncc2CN(C)Cc2c(C)n[nH]c2C)c(OC)c1", "inhibition": "6.55% (inactive)"}
{"compound": "Cn1cnnc1Sc1ccc(CN2CCN(C3CCCC3)C(CCO)C2)o1", "note": "(stereo unspecified)", "inhibition": "-10.1% (inactive)"}
{"compound": "COc1ccc(Cc2nnc(SCC(=O)c3cccc([N+](=O)[O-])c3)n2C)cc1", "inhibition": "7.36% (inactive)"}
{"compound": "Cc1ccc(CN2C(=O)CCC2C(=O)NCCCN2CCCCC2C)cc1", "note": "(stereo unspecified)", "inhibition": "102% (active)"}
{"compound": "CC(C)c1nnc(NC(=O)CCC(=O)N2CCN(c3cccc(Cl)c3)CC2)s1", "inhibition": "59.1% (active)"}
{"compound": "CCOc1ccc(C(=O)NC2CCN(CC(=O)NCc3cccs3)CC2)cc1", "inhibition": "54.6% (active)"}
{"compound": "Cc1cccn2c(=O)c(/C=C(\\C#N)C(N)=O)c(N3CCCCCC3)nc12", "inhibition": "-21.3% (inactive)"}
{"compound": "COc1cc(/C=C/C(=O)OCC(=O)c2ccccc2)cc(OC)c1OC", "inhibition": "10% (inactive)"}
{"compound": "CSCC[C@H](NC(=O)N1CCn2c1nc1ccccc12)C(=O)NC1CCCCC1", "inhibition": "-6.82% (inactive)"}
{"compound": "NS(=O)(=O)c1ccc(CCNC(=O)CNC(=O)Cc2ccccc2)cc1", "inhibition": "3.4% (inactive)"}
{"compound": "Cn1c(SCc2nc3ccccc3s2)nnc1-c1ccc2c(c1)OCO2", "inhibition": "-3.99% (inactive)"}
{"compound": "Cc1ccc(C(=O)NC(C)c2ccccc2)cc1Br", "note": "(stereo unspecified)", "inhibition": "-2.36% (inactive)"}
{"compound": "CN1C(=O)/C(=C/c2ccco2)SC1=Nc1cccc(C(=O)O)c1", "inhibition": "62.3% (active)"}
{"compound": "CC(C)(C)c1ccc(C(=O)NCCn2c(N)c(C#N)c3nc4ccccc4nc32)cc1", "inhibition": "94.7% (active)"}
{"compound": "CCOC(=O)N1CCN(C(=O)CNC(=O)Cc2ccc(Cl)cc2)CC1", "inhibition": "87.5% (active)"}
{"compound": "N#CCCN(C(=O)COC(=O)c1ccc(S(=O)(=O)N2CCCCCC2)cc1)c1ccccc1", "inhibition": "-3.59% (inactive)"}
{"compound": "c1ccc(Cc2ccc(OCCn3ccnc3)cc2)cc1", "inhibition": "-5.61% (inactive)"}
{"compound": "CCN1C[C@@H]2[C@@H]3C(=O)N(Cc4ccccc4)C(=O)[C@@H]3[C@](Cc3ccccc3)(C(=O)OC)N2C1=NC1CCCCC1", "inhibition": "4.73% (inactive)"}
{"compound": "CCC(C(=O)OC)n1cnc2c(oc3ccccc32)c1=O", "note": "(stereo unspecified)", "inhibition": "54.6% (active)"}
{"compound": "CCOC(=O)c1ccc(NC(=S)N2CCN(c3ccccn3)CC2)cc1", "inhibition": "-3.13% (inactive)"}
{"compound": "Cc1ccc2nsnc2c1S(=O)(=O)N1CCCC1C(=O)O", "note": "(stereo unspecified)", "inhibition": "19.9% (inactive)"}
{"compound": "CC1CCN(C(=O)COC(=O)c2cc(=O)[nH]c3ccccc23)CC1", "inhibition": "-3.58% (inactive)"}
{"compound": "COc1ccc(-c2nnc(-c3ccc4ccccc4c3)o2)cc1", "inhibition": "5.64% (inactive)"}
{"compound": "COc1cccc(C2SCC(=O)N2c2cccc(C)c2)c1OC", "note": "(stereo unspecified)", "inhibition": "3.87% (inactive)"}
{"compound": "CCNc1c(NS(=O)(=O)c2ccc(C3CCCCC3)cc2)c(=O)oc2ccccc12", "inhibition": "27.9% (inactive)"}
{"compound": "CCN(CC(=O)NCc1ccco1)S(=O)(=O)c1ccc(F)cc1", "inhibition": "24.4% (inactive)"}
{"compound": "O=C(CN1C(=O)COc2ccc(Cl)cc21)Nc1ccc(N2CCOCC2)cc1", "inhibition": "3.15% (inactive)"}
{"compound": "O=CN1CCN(C(=O)c2ccc3c(c2)OCO3)CC1", "inhibition": "-7.77% (inactive)"}
{"compound": "Cc1ccc(NC(=S)Nc2ccc(F)cc2)cc1", "inhibition": "2.86% (inactive)"}
{"compound": "CC(NC(=O)COC(=O)c1cc(=O)[nH]c2ccccc12)c1ccccc1", "note": "(stereo unspecified)", "inhibition": "11.9% (inactive)"}
{"compound": "CCn1c(C)nc2cc(C(=O)NNS(=O)(=O)c3ccc(C)cc3C)ccc21", "inhibition": "-9.91% (inactive)"}
{"compound": "CCOc1ccc(-c2nnc(-c3ccco3)o2)cc1", "inhibition": "55% (active)"}
{"compound": "O=C(Cc1cccs1)Nc1nnc(SCc2ccc(F)cc2)s1", "inhibition": "0.35% (inactive)"}
{"compound": "COC(=O)c1ccc(CSc2nc3ccccc3c(=O)n2-c2cccc(OC)c2)o1", "inhibition": "5.8% (inactive)"}
{"compound": "Cc1ccc(CNC(=O)C2CC(=O)N(C3CCCCCCC3)C2)cc1", "note": "(stereo unspecified)", "inhibition": "93.8% (active)"}
{"compound": "CCOc1ccc(/C=C2\\SC(=S)N(NC(=O)c3ccncc3)C2=O)cc1OC", "inhibition": "18.7% (inactive)"}
{"compound": "Cc1ccc(NS(=O)(=O)c2cn(C)c(=O)n(C)c2=O)c(C)c1", "inhibition": "-3.22% (inactive)"}
{"compound": "CC(C)(C)OC(=O)N1CCC(NC(=O)c2[nH]cnc2C(=O)N[C@@H](Cc2ccccc2)C(=O)OCc2ccccc2)CC1", "inhibition": "9.22% (inactive)"}
{"compound": "CCC1(CC)NC(=O)N(CC(=O)OCC(=O)NC(=O)c2ccccc2)C1=O", "inhibition": "5.01% (inactive)"}
{"compound": "COc1ccc2c(CC(=O)N3CCc4cc(OC)c(OC)cc4C3)coc2c1", "inhibition": "-6.31% (inactive)"}
{"compound": "Cc1ccc(N2C(=O)C(NC(=O)c3c(F)cccc3F)(C(F)(F)F)C3=C2CC(C)(C)CC3=O)cc1", "note": "(stereo unspecified)", "inhibition": "11.2% (inactive)"}
{"compound": "CCC(C)NC(=O)C1CCC(=O)N1Cc1ccc(C)cc1", "note": "(stereo unspecified)", "inhibition": "3.49% (inactive)"}
{"compound": "COc1cccc(OCC(O)CNC(=O)c2oc3c(C)c(C)ccc3c2C)c1", "note": "(stereo unspecified)", "inhibition": "2.32% (inactive)"}
{"compound": "Clc1cc(-c2ccc(/C=N/n3cnnc3)o2)ccc1Br", "inhibition": "1.32% (inactive)"}
{"compound": "Cc1ccc(Nc2ccc(C(N)=O)cc2[N+](=O)[O-])cc1", "inhibition": "54.7% (active)"}
{"compound": "Cc1ccc(C2(C)NC(=O)N(CC(=O)N3CC(=O)Nc4ccccc43)C2=O)cc1", "note": "(stereo unspecified)", "inhibition": "-7.93% (inactive)"}
{"compound": "O=C1C(Cl)=C(Oc2ccccc2)C(=O)c2ccccc21", "inhibition": "55.1% (active)"}
{"compound": "Cc1ccc(S(=O)(=O)N2CCN(C(=O)c3ccccc3-c3nc4ccccc4s3)CC2)c(C)c1", "inhibition": "66.5% (active)"}
{"compound": "COC(=O)[C@H](C(C)C)n1c(C)c(C(C)=O)c(C(C)=O)c1C", "inhibition": "-0.72% (inactive)"}
{"compound": "CC(=O)NCCNC(=O)c1cc(-c2cccc3ccccc23)nc2ccccc12", "inhibition": "60.3% (active)"}
{"compound": "Cc1cccc(NC(=O)c2ccc([N+](=O)[O-])o2)c1", "inhibition": "5.65% (inactive)"}
{"compound": "O=C(CC12CC3CC(CC(C3)C1)C2)NCc1ccco1", "inhibition": "5.06% (inactive)"}
{"compound": "O=P(c1ccc2c(c1)OCCO2)(N1CCOCC1)N1CCOCC1", "inhibition": "1.28% (inactive)"}
{"compound": "Cn1c(=O)c2sccc2n(Cc2ccc(Br)cc2)c1=O", "inhibition": "-7.24% (inactive)"}
{"compound": "CC(=O)Nc1ccc(S(=O)(=O)N2CCC(N(C)CCC(C)C)CC2)cc1", "inhibition": "-0.3% (inactive)"}
{"compound": "Cc1ccc(-c2cccc([C@H]3[C@@H]4C=CC[C@@H](C)[C@@H]4C(=O)N3Cc3ccccc3)c2)cc1", "inhibition": "-6.59% (inactive)"}
{"compound": "Cc1ccc(S(=O)(=O)N2CCN(C(=O)N3CCOCC3)CC2)c(C)c1", "inhibition": "17.1% (inactive)"}
{"compound": "O=C1N(Cc2ccc3c(c2)OCO3)c2ccccc2C1(O)c1c[nH]c2ccccc12", "note": "(stereo unspecified)", "inhibition": "2.95% (inactive)"}
{"compound": "CCOc1ccc(-n2c(SCC(N)=O)nnc2-c2ccco2)cc1", "inhibition": "-5.91% (inactive)"}
{"compound": "CCc1cccc(C)c1NC(=S)N(CCCN1CCN(C)CC1)Cc1cccs1", "inhibition": "-5.26% (inactive)"}
{"compound": "O=C(CCNC(=O)c1ccccc1Cl)NCc1ccco1", "inhibition": "-2.42% (inactive)"}
{"compound": "CN(C)c1ccc(Nc2c3c4c(cccc4n(C)c2=O)C(=O)c2ccccc2-3)cc1", "inhibition": "63.5% (active)"}
{"compound": "O=C(OCc1nc2ccccc2[nH]1)C1CCCCC1", "inhibition": "-0.04% (inactive)"}
{"compound": "COc1ccc(C2NC(=O)c3ccccc3N2)cc1", "note": "(stereo unspecified)", "inhibition": "26.1% (inactive)"}
{"compound": "COc1cccc(CNC(=O)C2CC(=O)N(C3CCCCCCC3)C2)c1", "note": "(stereo unspecified)", "inhibition": "-10.2% (inactive)"}
{"compound": "COc1ccc(-n2ncc3c2CC(C)(C)CC3NC(=O)CCc2c(C)noc2C)cc1", "note": "(stereo unspecified)", "inhibition": "5.75% (inactive)"}
{"compound": "CCOc1ccc(/C=N/OCC(=O)NCc2cccs2)cc1", "inhibition": "-13.4% (inactive)"}
{"compound": "O=[N+]([O-])c1ccccc1N/N=C1\\CCc2ccccc21", "inhibition": "-6.42% (inactive)"}
{"compound": "O=S(=O)(c1ccccc1)N(Cc1cccc(F)c1)c1ccccc1", "inhibition": "6.33% (inactive)"}
{"compound": "COC(=O)C1CC2=C(CC(C)(C)CC2=O)N(c2ccccc2)C1=O", "note": "(stereo unspecified)", "inhibition": "54.1% (active)"}
{"compound": "CC(C)C1C2=C(CC(C)(C)CC2=O)ON1c1ccccc1", "note": "(stereo unspecified)", "inhibition": "14.7% (inactive)"}
{"compound": "Brc1ccccc1C1Nc2cccc3cccc(c23)N1", "inhibition": "56% (active)"}
{"compound": "COc1cccc(-n2c(SCC(=O)NC3CCS(=O)(=O)C3)nc3ccccc3c2=O)c1", "note": "(stereo unspecified)", "inhibition": "-2.41% (inactive)"}
{"compound": "N#Cc1c(N)n(CCOC(=O)c2ccc(Cl)cc2)c2nc3ccccc3nc12", "inhibition": "3.34% (inactive)"}
{"compound": "CCOc1ccc(C(C)=O)cc1COC(=O)CN1C(=O)NC2(CCCC2)C1=O", "inhibition": "3.04% (inactive)"}
{"compound": "Cc1ccc(NC(=O)CN2C(=O)NC(C)(c3ccc(Cl)cc3)C2=O)c(Br)c1", "note": "(stereo unspecified)", "inhibition": "-0.27% (inactive)"}
{"compound": "Cc1cccc(N2CCN(c3ccc(NC(=O)/C=C\\C(=O)O)cc3)CC2)c1", "inhibition": "15.9% (inactive)"}
{"compound": "CCc1noc(C)c1C(=O)N1CCCC(N2CCN(c3ccc(F)cc3)CC2)C1", "note": "(stereo unspecified)", "inhibition": "7.14% (inactive)"}
{"compound": "O=C(Nc1ccccc1)N1CCN(C2c3ccccc3-c3ccccc32)CC1", "inhibition": "-3.43% (inactive)"}
{"compound": "O=C(NNC(=O)C1C2CCC(C2)C1C(=O)O)c1ccc(Cl)cc1", "note": "(stereo unspecified)", "inhibition": "10.1% (inactive)"}
{"compound": "CC(NCCc1ccc(S(N)(=O)=O)cc1)C(=O)NCc1ccccc1", "note": "(stereo unspecified)", "inhibition": "57.4% (active)"}
{"compound": "CC(=O)Nc1ccc(NC(=O)CN2C(=O)COc3ccc(S(=O)(=O)N4CCCCC4)cc32)cc1", "inhibition": "-9.58% (inactive)"}
{"compound": "S=c1ccc2ccccc2[nH]1", "inhibition": "-7.56% (inactive)"}
{"compound": "Cc1ccc(N=C2NC(=O)/C(=C/C=C/c3ccco3)S2)cc1C", "inhibition": "42.9% (inactive)"}
{"compound": "COc1ccc(Cc2nnc(NC(=O)Cc3cccs3)s2)cc1", "inhibition": "5.51% (inactive)"}
{"compound": "CCCCN(CC)CCNC(=O)CCNC(=O)Cn1ccc2ccccc2c1=O", "inhibition": "1.19% (inactive)"}
